Read-outs that look alike come from different tables or passages of the source.
Experiments:
COLO 205 = experiment: NCI-60 SRB screen, Colon cancer; format: cell-based
Summary of the method: (§1)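 Five-dose NCI-60 protocol (DTP, NCI). Absorbance was read at time zero (Tz), for untreated control (C) and at five compound levels (Ti), with SRB protein-stain end point read spectrophotometrically. GI50 from [(Ti−Tz)/(C−Tz)]×100 = 50; TGI from Ti = Tz; LC50 from [(Ti−Tz)/Tz]×100 = −50. A parameter not reached is given as greater than the highest concentration tested.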

MDA-MB-231/ATCC = experiment: NCI-60 SRB screen, Breast cancer; format: cell-based
Summary of the method: as §1

NCI/ADR-RES = experiment: NCI-60 SRB screen, Ovarian cancer; format: cell-based
Summary of the method: as §1

UACC-257 = experiment: NCI-60 SRB screen, Melanoma; format: cell-based
Summary of the method: as §1

HS 578 T = experiment: NCI-60 SRB screen, Breast cancer; format: cell-based
Summary of the method: as §1

TK-10 = experiment: NCI-60 SRB screen, Renal cancer; format: cell-based
Summary of the method: as §1

[1] = tested on: cleaved PARP in A375 cells; experiment: PARP cleavage western blot; format: cell-based, human; conditions: 12 h exposure
Summary of the method: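 A375 cells (1,000,000 per well) were seeded 24 h, then exposed to several test compound doses for 12 h before lysis in buffer with protease/phosphatase inhibitors. Protein was measured by Bradford. 60 μg lysate was run on 10% SDS-PAGE and blotted to PVDF. Blots were probed for PARP and cleaved PARP, with vinculin as loading control. Done twice.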

[2] = tested on: NCI-60 panel of tumor cell lines; experiment: cells; conditions: Homo sapiens
786–0 = experiment: NCI-60 SRB screen, Renal cancer; format: cell-based
Summary of the method: as §1

ERK2 = ERK2 (Rattus norvegicus, UniProt P63086); experiment: steady-state kinetic experiments, ERK2 with varied Mg-ATP; format: biochemical; conditions: versus ATP, double reciprocal plot
Summary of the method: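 Activated rat ERK2 was run in the radiometric kinase buffer with 50 μM His-Ets-1. Mg-ATP was varied (10–2000 μM) at several fixed test compound concentrations (0–54 μM). Initial rates were taken from product-versus-time plots. Mechanism was assessed from a double-reciprocal plot of 1/V0 versus 1/[Mg-ATP].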

Chain of ERK2 (P63086 whole entry): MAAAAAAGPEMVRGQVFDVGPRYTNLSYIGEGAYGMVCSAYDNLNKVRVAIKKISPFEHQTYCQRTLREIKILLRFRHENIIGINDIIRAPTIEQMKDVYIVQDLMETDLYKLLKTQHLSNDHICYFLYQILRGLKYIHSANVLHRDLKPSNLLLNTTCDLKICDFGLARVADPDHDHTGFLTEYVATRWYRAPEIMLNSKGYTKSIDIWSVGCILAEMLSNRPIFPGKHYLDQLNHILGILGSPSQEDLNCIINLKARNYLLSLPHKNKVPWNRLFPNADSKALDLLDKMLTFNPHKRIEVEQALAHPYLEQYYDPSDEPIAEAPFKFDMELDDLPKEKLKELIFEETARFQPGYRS

`O=C1c2ccccc2C(=O)c2c1oc1c2c(=O)[nH]c2ccc(Cl)cc21` [3b, 2-Chloronaphtho[2′,3′:4,5]furo[3,2-c]quinoline-6,7,12(5H)-trione] showed a TGI (COLO 205; COLO 205, five-dose) of 27540 nM, a GI50 (COLO 205; Homo sapiens, COLO 205) of 10500 nM and a CC50 (COLO 205; Homo sapiens, COLO 205, read-out: LC50) of 72400 nM. It also gave a GI50 (MDA-MB-231/ATCC; Homo sapiens, MDA-MB-231) of 170 nM, a CC50 (MDA-MB-231/ATCC; Homo sapiens, MDA-MB-231, read-out: LC50) of 2820 nM and a TGI (MDA-MB-231/ATCC; MDA-MB-231/ATCC, five-dose) of 510 nM. The GI50 (NCI/ADR-RES; Homo sapiens) was 350 nM, the CC50 (NCI/ADR-RES; Homo sapiens, read-out: LC50) was 34700 nM and the TGI (NCI/ADR-RES; five-dose) was 1780 nM. It also gave a GI50 (UACC-257; Homo sapiens, UACC-257) of 1320 nM, a CC50 (UACC-257; Homo sapiens, UACC-257, read-out: LC50) of 8510 nM and a TGI (UACC-257; UACC-257, five-dose) of 3390 nM. For the same compound, the TGI (HS 578 T; HS 578 T, five-dose) was 1380 nM, the GI50 (HS 578 T; Homo sapiens, Hs-578T) was 260 nM and the CC50 (HS 578 T; Homo sapiens, Hs-578T, read-out: LC50) was greater than 100000 nM. It also gave a GI50 (TK-10; Homo sapiens, TK-10) of 380 nM, a CC50 (TK-10; Homo sapiens, TK-10, read-out: LC50) of 6030 nM and a TGI (TK-10; TK-10, five-dose) of 1100 nM. The “level of cleaved PARP in A375” value [1] was “elevated level”, the GI50 ([2]; read-out: GI50, average across all cell lines tested) was 240 nM and the GI50 ([2]; read-out: GI50 values, range over all cell lines) was 140 to 10500 nM. The CC50 ([2]; read-out: LC50, average) was 7580 nM, the TGI (786–0; 786–0, five-dose) was 540 nM and the GI50 (786–0; Homo sapiens, 786-0) was 220 nM. It also gave a CC50 (786–0; Homo sapiens, 786-0, read-out: LC50) of 2450 nM.

With `O=C1C(Cl)=C(c2c(O)c3c(=O)n(-c4ccccc4)c4ccccc4c3oc2=O)C(=O)c2ccccc21` [compound 6, 3-(3-Chloro-1,4-dioxo-1,4-dihydronaphthalen-2-yl)-4-hydroxy-6-phenyl-2H-pyrano[3,2-c]quinoline-2,5(6H)-dione] the “level of cleaved PARP in A375” value [1] was “elevated level” and the “mechanism of ERK2 inhibition” value (ERK2) was “competitive inhibition”.
